In the test the target is Muscarinic acetylcholine receptor M1 (Rattus norvegicus) (UniProt P08482). Put plainly: ACh response enhancement at rat M1 – CHO cells, selectivity assay for M5 PAM project (AID 651921). The essentials:
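Assay system: CHO-K1 cell line | Reagent: Acetylcholine, EC20 | Compound: 0.3% DMSO final in compound wells | Times: 1.5 min compound, 50 s agonist, 25 °C | Measured by: Fluorescence readout of intracellular calcium | Evaluation: Baseline-normalized signal as percent of maximal acetylcholine response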

The source made the active and inactive calls. How the calls were made is not given here.

Sequence of Muscarinic acetylcholine receptor M1 (Rattus norvegicus) (P08482 whole entry, looked up): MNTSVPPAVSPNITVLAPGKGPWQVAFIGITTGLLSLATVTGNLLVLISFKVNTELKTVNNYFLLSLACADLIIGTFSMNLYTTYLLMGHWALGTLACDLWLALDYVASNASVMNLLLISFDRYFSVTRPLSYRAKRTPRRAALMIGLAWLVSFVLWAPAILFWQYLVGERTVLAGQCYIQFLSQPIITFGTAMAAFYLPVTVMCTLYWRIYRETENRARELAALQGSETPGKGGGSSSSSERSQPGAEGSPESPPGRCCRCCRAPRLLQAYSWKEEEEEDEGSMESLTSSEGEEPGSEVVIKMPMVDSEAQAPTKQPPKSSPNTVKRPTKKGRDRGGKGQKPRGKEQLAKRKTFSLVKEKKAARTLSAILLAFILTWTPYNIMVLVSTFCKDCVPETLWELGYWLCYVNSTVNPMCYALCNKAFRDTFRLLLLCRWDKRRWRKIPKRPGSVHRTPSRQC

In the case of `O=C1C(=O)N(CCOc2ccccc2)c2ccc(OC(F)(F)F)cc21`, the result was inactive.

The values are drawn from PubChem BioAssay AID651921 (Vanderbilt Specialized Chemistry Center, 2012).
